According to ChEMBL document CHEMBL2046302, “Fused tricyclic indoles as S1P₁ agonists with robust efficacy in animal models of autoimmune disease” (Bioorg Med Chem Lett, 2012):
The source made the active and inactive calls. The calls are words filed in the database; no cut-off is given here.

Tests used:
[1] = biological target: Sphingosine 1-phosphate receptor 5 (Homo sapiens, UniProt Q9H228); experiment: Agonist activity against human S1P5 by beta arrestin recruitment assay; type: functional
Method in brief: (§1)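 Agonist EC50 at human S1P1 through S1P5 was measured by β-arrestin recruitment. Values are the mean of three or more replicates.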

Salmonella typhimurium [2] = experiment: Mutagenic activity against Salmonella typhimurium assessed as frame shift mutation by ames test; type: toxicity, organism-based; conditions: salmonella enterica subsp. enterica serovar typhimurium
Method in brief: (§2)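 Ames bacterial reverse mutation test on five strains, scored for frame-shift and base-pair substitution mutations.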

[3] = AUClast in Sprague-Dawley rat in Sprague-Dawley rat at 2 mg/kg, iv and 3 mg/kg, po; type: ADME, organism-based; conditions: plasma
Method in brief: (§3)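 Male Sprague–Dawley rats received 2.0 mg/kg IV in 100% PEG400 and 3.0 mg/kg PO in 0.5% methyl cellulose. Clearance, Vss, terminal half-life, Cmax, AUClast and oral bioavailability were derived from plasma levels.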

[4] = biological target: T1, Sphingosine 1-phosphate receptor 4 (Homo sapiens, UniProt O95977); experiment: Agonist activity against human S1P4 by beta arrestin recruitment assay; type: functional; method in brief: as §1
T1 sequence (O95977 whole entry): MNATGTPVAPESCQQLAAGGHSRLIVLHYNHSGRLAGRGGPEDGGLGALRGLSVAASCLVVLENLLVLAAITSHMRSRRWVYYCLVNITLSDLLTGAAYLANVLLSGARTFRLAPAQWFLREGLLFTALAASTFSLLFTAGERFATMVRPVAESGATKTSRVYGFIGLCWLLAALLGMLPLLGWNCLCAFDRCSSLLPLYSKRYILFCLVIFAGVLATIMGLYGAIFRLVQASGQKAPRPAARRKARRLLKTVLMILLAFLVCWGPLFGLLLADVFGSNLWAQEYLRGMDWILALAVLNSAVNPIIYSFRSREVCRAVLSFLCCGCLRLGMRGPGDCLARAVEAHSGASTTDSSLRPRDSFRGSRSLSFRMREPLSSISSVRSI

Salmonella typhimurium [5] = experiment: Mutagenic activity against Salmonella typhimurium assessed as base pair mutation by ames test; type: toxicity, organism-based; conditions: salmonella enterica subsp. enterica serovar typhimurium; method in brief: as §2
Cytochrome P450 1A2 = biological target: T2, Cytochrome P450 1A2 (Homo sapiens, UniProt P05177); experiment: Inhibition of CYP1A2; type: ADME
T2 sequence (P05177 whole entry): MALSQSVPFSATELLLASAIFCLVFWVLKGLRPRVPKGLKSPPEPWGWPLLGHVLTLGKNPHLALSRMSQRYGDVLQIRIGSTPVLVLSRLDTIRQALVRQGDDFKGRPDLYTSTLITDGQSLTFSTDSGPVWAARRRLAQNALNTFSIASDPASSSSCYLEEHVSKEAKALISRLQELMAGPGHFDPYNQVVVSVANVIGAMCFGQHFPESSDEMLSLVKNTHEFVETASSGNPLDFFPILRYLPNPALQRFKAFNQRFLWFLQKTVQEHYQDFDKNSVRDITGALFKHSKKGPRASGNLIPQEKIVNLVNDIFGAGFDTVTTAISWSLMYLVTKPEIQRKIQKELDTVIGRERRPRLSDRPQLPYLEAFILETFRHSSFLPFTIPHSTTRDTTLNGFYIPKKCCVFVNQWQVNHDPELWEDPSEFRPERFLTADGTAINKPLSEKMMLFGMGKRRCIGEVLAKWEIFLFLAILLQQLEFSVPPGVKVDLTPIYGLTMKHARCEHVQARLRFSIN

[6] = biological target: Sphingosine 1-phosphate receptor 2 (Homo sapiens, UniProt O95136); experiment: Agonist activity against human S1P2 by beta arrestin recruitment assay; type: functional; method in brief: as §1
[7] = biological target: Sphingosine 1-phosphate receptor 3 (Homo sapiens, UniProt Q99500); experiment: Agonist activity against human S1P3 by beta arrestin recruitment assay; type: functional; method in brief: as §1
[8] = Cmax in Sprague-Dawley rat in Sprague-Dawley rat at 2 mg/kg, iv and 3 mg/kg, po; type: ADME, organism-based; conditions: in vivo; method in brief: as §3
[9] = Half life in human liver microsome; type: ADME; conditions: liver microsomes
[10] = biological target: Sphingosine 1-phosphate receptor 1 (Mus musculus, UniProt O08530); experiment: Agonist activity against mouse S1P1 assessed as accumulation of cAMP by HTRF assay; type: functional
Method in brief: (§4)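 Agonist EC50 was read from a cAMP HTRF assay run on human, rat and mouse S1P1. Response was scaled against S1P, and values are the mean of three or more replicates.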

[11] = biological target: T3, Sphingosine 1-phosphate receptor 1 (Homo sapiens, UniProt P21453); experiment: Agonist activity against human S1P1 assessed as accumulation of cAMP by HTRF assay; type: functional; method in brief: as §4
Cytochrome P450 2C9 = Cytochrome P450 2C9 (Homo sapiens, UniProt P11712); experiment: Inhibition of CYP2C9; type: ADME
[12] = biological target: T3, Sphingosine 1-phosphate receptor 1; experiment: Agonist activity against human S1P1 by beta arrestin recruitment assay; type: functional; method in brief: as §1
Rattus norvegicus [13] = experiment: Toxicity in telemeterized Charles-River Sprague-Dawley rat assessed as reduction in heart rate at 30 mg/kg, po measured over 20 hrs; type: organism-based; design: dose 30 mg/kg, route oral; conditions: in vivo
Method in brief: (§5)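 Telemeterized Charles River Sprague–Dawley rats received 3 or 30 mg/kg orally as a suspension in 0.5% methyl cellulose, with vehicle-treated and positive-control groups. Heart rate was recorded hourly over 20 h.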

[14] = biological target: T4, Voltage-gated inwardly rectifying potassium channel KCNH2 (Homo sapiens, UniProt Q12809); experiment: Inhibition of human ERG by patch clamp assay
[15] = Terminal half life in Sprague-Dawley rat at 2 mg/kg, iv and 3 mg/kg, po; type: ADME, organism-based; conditions: in vivo, read-out: beta t1/2 (converted); method in brief: as §3
Cytochrome P450 2C19 = Cytochrome P450 2C19 (Homo sapiens, UniProt P33261); experiment: Inhibition of CYP2C19; type: ADME
Cytochrome P450 3A4 = Cytochrome P450 3A4 (Homo sapiens, UniProt P08684); experiment: Inhibition of CYP3A4; type: ADME
[16] = Half life in rat liver microsome; type: ADME; conditions: liver microsomes
[17] = Oral bioavailability in Sprague-Dawley rat at 3 mg/kg; type: ADME, organism-based; conditions: in vivo; method in brief: as §3
Rattus norvegicus [18] = experiment: Toxicity in telemeterized Charles-River Sprague-Dawley rat assessed as reduction in heart rate at 3 mg/kg, po measured over 20 hrs; type: organism-based; design: dose 3 mg/kg, route oral; conditions: in vivo; method in brief: as §5
[19] = Clearance in Sprague-Dawley rat at 2 mg/kg, iv and 3 mg/kg, po; type: ADME, organism-based; conditions: in vivo; method in brief: as §3
Cytochrome P450 2D6 = Cytochrome P450 2D6 (Homo sapiens, UniProt P10635); experiment: Inhibition of CYP2D6; type: ADME
[20] = Volume of distribution at steady state in Sprague-Dawley rat at 2 mg/kg, iv and 3 mg/kg, po; type: ADME, organism-based; conditions: in vivo, read-out: Vdss; method in brief: as §3
[21] = biological target: Sphingosine 1-phosphate receptor 1 (Rattus norvegicus, UniProt P48303); experiment: Agonist activity against rat S1P1 assessed as accumulation of cAMP by HTRF assay; type: functional; method in brief: as §4
[22] = biological target: T4, Voltage-gated inwardly rectifying potassium channel KCNH2; experiment: Inhibition of human ERG by astemizole assay
Mus musculus = experiment: Immunosuppressant activity in autoimmune encephalomyelitis C57B1/6 mouse model assessed as reduction in disease score at 1 mg/kg, po qd administered on day 3 post challenge; type: functional, organism-based; design: dose 1 mg/kg
Method in brief: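 Oral dosing once daily in 0.5% methylcellulose began on day 3. Signs of disease were monitored daily and graded on a 1–5 scale, from limp tail or hind-limb weakness (1) to death (5).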

Rattus norvegicus [23] = experiment: Immunosuppressant activity in collagen-induced Lewis rat arthritis model assessed as reduction in joint inflammation at 1 mg/kg, po qd; type: functional, organism-based; design: dose 1 mg/kg
[24] = Half life in mouse liver microsome; type: ADME; conditions: liver microsomes

T3 sequence (P21453 whole entry): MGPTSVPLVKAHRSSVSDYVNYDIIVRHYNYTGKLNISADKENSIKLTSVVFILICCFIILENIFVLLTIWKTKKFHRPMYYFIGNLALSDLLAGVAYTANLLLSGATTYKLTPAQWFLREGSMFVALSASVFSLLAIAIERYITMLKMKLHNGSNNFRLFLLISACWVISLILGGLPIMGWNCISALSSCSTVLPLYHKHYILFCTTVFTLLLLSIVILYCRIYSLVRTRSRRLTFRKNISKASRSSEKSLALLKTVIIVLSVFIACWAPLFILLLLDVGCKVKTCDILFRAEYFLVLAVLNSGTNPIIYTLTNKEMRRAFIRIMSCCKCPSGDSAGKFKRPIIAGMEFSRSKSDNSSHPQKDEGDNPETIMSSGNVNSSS
Sequence of Sphingosine 1-phosphate receptor 1 (Rattus norvegicus, UniProt P48303) (P48303 whole entry): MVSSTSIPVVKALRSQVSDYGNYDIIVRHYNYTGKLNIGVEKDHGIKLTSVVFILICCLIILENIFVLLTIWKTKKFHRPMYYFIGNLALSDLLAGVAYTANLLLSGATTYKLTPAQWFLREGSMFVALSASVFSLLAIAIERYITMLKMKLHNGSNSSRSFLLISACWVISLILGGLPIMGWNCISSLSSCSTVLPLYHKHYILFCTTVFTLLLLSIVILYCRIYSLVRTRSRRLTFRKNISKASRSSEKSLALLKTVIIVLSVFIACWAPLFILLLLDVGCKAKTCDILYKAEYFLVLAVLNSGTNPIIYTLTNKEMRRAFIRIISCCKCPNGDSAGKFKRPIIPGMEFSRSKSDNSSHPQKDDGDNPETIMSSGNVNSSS
T4 sequence (Q12809 whole entry): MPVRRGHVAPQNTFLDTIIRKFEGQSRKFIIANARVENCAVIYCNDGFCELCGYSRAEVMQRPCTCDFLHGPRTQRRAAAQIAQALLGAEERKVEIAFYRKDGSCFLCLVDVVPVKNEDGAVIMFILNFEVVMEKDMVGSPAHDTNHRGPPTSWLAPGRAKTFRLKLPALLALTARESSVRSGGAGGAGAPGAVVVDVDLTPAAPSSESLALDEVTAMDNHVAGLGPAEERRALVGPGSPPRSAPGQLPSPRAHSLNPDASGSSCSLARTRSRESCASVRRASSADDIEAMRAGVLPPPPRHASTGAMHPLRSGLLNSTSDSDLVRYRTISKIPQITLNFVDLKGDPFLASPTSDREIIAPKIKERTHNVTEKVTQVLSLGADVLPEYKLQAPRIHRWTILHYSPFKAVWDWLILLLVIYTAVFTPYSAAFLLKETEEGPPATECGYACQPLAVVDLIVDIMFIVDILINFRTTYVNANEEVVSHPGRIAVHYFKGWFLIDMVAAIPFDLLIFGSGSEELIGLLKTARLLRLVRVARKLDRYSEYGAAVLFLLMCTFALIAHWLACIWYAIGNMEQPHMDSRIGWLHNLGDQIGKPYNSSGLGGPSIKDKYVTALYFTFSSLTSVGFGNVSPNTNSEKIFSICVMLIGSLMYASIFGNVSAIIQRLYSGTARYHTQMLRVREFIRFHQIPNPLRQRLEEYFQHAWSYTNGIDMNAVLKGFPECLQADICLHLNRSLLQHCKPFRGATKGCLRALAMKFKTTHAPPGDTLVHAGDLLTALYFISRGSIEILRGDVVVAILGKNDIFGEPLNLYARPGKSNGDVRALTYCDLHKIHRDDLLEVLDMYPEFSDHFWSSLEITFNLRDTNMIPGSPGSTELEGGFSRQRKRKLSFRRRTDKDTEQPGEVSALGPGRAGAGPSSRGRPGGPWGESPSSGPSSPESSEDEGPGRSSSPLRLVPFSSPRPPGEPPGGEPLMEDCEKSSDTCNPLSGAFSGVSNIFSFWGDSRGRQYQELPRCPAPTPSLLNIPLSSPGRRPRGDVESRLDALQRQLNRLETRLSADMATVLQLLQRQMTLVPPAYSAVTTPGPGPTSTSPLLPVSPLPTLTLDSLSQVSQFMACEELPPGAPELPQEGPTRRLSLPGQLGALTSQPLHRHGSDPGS
Sequence of Sphingosine 1-phosphate receptor 1 (Mus musculus, UniProt O08530) (O08530 whole entry): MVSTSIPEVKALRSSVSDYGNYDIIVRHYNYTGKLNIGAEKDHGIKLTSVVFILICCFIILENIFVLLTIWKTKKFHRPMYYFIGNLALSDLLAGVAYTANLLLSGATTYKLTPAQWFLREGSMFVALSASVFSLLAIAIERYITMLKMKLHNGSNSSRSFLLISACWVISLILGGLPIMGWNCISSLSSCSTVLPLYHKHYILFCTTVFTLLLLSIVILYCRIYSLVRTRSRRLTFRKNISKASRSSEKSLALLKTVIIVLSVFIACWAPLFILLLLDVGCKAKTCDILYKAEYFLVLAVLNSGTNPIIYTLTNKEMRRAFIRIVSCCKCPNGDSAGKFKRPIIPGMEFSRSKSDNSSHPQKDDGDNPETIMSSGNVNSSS
Sequence of Sphingosine 1-phosphate receptor 3 (Q99500 whole entry): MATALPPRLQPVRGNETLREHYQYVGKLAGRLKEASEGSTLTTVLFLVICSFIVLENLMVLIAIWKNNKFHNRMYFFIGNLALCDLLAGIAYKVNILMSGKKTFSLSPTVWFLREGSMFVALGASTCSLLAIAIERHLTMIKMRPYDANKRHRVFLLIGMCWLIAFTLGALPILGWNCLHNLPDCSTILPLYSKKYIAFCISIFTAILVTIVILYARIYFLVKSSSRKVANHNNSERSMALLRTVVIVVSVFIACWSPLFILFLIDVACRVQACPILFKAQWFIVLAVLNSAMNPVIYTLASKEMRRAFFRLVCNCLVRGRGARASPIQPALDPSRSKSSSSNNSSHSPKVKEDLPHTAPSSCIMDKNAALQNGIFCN
Sequence of Sphingosine 1-phosphate receptor 5 (Q9H228 whole entry): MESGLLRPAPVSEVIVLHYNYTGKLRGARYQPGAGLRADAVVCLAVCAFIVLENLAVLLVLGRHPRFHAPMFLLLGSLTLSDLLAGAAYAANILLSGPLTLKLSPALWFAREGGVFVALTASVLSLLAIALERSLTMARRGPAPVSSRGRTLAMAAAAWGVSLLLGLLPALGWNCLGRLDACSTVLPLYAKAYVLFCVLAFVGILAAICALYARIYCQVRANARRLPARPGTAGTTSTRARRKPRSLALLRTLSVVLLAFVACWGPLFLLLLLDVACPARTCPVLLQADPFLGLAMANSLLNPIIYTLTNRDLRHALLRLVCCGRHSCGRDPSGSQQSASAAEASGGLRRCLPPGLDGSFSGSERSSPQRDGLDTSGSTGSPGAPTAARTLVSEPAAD
Sequence of Sphingosine 1-phosphate receptor 2 (O95136 whole entry): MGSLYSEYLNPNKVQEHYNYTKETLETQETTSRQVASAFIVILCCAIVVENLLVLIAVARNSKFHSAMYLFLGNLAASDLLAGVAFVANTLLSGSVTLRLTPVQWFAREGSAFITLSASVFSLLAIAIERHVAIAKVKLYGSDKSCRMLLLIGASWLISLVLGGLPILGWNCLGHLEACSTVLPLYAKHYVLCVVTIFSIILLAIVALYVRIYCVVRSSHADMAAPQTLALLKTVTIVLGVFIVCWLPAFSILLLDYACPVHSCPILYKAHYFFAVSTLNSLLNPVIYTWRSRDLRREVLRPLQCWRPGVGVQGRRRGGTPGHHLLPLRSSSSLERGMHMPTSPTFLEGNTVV
Sequence of Cytochrome P450 3A4 (P08684 whole entry): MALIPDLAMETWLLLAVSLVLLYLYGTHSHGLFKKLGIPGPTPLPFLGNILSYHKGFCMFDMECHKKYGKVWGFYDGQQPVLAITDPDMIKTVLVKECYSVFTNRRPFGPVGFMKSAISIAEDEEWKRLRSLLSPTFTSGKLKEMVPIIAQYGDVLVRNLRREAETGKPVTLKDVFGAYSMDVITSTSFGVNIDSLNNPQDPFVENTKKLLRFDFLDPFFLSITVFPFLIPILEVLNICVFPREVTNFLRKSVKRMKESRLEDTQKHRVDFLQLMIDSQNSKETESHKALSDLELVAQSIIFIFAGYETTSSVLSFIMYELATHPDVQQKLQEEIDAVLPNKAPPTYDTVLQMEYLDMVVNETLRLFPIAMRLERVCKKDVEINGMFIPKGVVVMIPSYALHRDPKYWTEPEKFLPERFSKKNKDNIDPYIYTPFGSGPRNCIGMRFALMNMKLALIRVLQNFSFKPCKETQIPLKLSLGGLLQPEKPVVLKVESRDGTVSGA
Sequence of Cytochrome P450 2D6 (P10635 whole entry): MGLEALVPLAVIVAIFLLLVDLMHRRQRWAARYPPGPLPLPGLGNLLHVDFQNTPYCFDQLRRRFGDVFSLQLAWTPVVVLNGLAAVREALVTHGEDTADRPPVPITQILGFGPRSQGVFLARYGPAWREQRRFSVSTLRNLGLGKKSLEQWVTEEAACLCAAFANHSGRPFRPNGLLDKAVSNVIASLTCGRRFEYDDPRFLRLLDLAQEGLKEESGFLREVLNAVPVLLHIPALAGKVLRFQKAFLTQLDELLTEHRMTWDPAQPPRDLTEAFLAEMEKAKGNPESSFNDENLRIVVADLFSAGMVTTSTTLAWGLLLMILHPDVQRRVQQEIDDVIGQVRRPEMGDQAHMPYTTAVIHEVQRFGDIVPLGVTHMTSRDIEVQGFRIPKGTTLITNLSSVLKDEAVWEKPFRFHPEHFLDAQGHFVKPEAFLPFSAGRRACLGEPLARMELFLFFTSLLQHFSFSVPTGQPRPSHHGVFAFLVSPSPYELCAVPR
Sequence of Cytochrome P450 2C9 (P11712 whole entry): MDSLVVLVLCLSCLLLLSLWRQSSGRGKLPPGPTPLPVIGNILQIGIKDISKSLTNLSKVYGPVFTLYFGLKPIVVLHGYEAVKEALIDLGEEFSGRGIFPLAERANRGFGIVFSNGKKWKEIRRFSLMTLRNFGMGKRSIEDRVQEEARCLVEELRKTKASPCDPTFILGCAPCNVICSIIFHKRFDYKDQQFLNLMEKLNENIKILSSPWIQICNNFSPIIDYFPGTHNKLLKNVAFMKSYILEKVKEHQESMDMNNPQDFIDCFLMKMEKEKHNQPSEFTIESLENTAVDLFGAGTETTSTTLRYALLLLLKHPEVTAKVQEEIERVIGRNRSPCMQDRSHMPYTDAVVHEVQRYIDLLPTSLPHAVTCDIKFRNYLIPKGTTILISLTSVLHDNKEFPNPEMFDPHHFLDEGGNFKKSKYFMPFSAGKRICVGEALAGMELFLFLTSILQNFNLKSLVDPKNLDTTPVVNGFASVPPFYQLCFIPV

**Q.** For N#Cc1cc(OC(F)(F)F)cc(-c2nc(-c3ccc4c(c3)cc3n4CCC3CC(=O)O)no2)c1 (single isomer, unassigned; enantiomer 2), which EC50 [1] is on record?
**A.** 21 nM

**Q.** And the Activity (Salmonella typhimurium [2])?
**A.** Non-toxic

**Q.** And the AUC(0-t) [3]?
**A.** 124000 ng·h/mL

**Q.** And the EC50 [4]?
**A.** > 100000 nM

**Q.** What about the Activity (Salmonella typhimurium [5]) of the same compound?
**A.** Non-toxic

**Q.** What about the IC50 (Cytochrome P450 1A2) of the same compound?
**A.** > 30000 nM

**Q.** And the EC50 [6]?
**A.** > 100000 nM

**Q.** And the EC50 [7]?
**A.** > 100000 nM

**Q.** What about the Cmax [8] of the same compound?
**A.** 13300 ng/mL

**Q.** What about the half-life [9] of the same compound?
**A.** > 1 h

**Q.** What about the EC50 [10] of the same compound?
**A.** 0.52 nM

**Q.** What about the EC50 [11] of the same compound?
**A.** 0.08 nM

**Q.** What about the IC50 (Cytochrome P450 2C9) of the same compound?
**A.** > 30000 nM

**Q.** What about the EC50 [12] of the same compound?
**A.** 4.8 nM

**Q.** And the Activity (Rattus norvegicus [13])?
**A.** Non-toxic

**Q.** And the IC50 [14]?
**A.** > 400000 nM

**Q.** And the half-life [15]?
**A.** 4.68 h

**Q.** What about the IC50 (Cytochrome P450 2C19) of the same compound?
**A.** > 30000 nM

**Q.** And the IC50 (Cytochrome P450 3A4)?
**A.** > 30000 nM

**Q.** And the half-life [16]?
**A.** > 1 h

**Q.** And the bioavailability [17]?
**A.** 100%

**Q.** And the Activity (Rattus norvegicus [18])?
**A.** Non-toxic

**Q.** What about the clearance [19] of the same compound?
**A.** 0.422 mL/min/kg

**Q.** What about the IC50 (Cytochrome P450 2D6) of the same compound?
**A.** > 30000 nM

**Q.** What about the Vd [20] of the same compound?
**A.** 0.234 L/kg

**Q.** And the EC50 [21]?
**A.** 0.1 nM

**Q.** And the IC50 [22]?
**A.** > 30000 nM

**Q.** With CCCCCCCCc1ccc(CCC(N)(CO)CO)cc1 [FINGOLIMOD] as the compound, how does the Activity (Mus musculus) read?
**A.** Active

**Q.** And the Activity (Rattus norvegicus [18])?
**A.** Toxic

**Q.** What about the Activity (Rattus norvegicus [23]) of the same compound?
**A.** Active

**Q.** Which EC50 [11] does the source give for N#Cc1cc(-c2nc(-c3ccc4c(c3)cc3n4CCC3CC(=O)O)no2)ccc1OC(F)(F)F (racemic) here?
**A.** 0.59 nM

**Q.** For COc1cc(C#N)cc(-c2nc(-c3ccc4[nH]c5c(c4c3)CCC5CC(=O)O)no2)c1 (racemic), which EC50 [11] is on record?
**A.** 157 nM

**Q.** Which EC50 [11] does the source give for N#Cc1cc(OC(F)(F)F)cc(-c2nc(-c3ccc4c(c3)cc3n4CCC3CC(=O)O)no2)c1 (racemic) here?
**A.** 0.25 nM

**Q.** For N#Cc1cc(OC(F)(F)F)cc(-c2nc(-c3ccc4[nH]c5c(c4c3)CCC5CC(=O)O)no2)c1 (single isomer, unassigned), which EC50 [1] is on record?
**A.** 15 nM

**Q.** What about the AUC(0-t) [3] of the same compound?
**A.** 11000 ng·h/mL

**Q.** What about the EC50 [4] of the same compound?
**A.** 462 nM

**Q.** What about the EC50 [6] of the same compound?
**A.** > 100000 nM

**Q.** What about the EC50 [7] of the same compound?
**A.** > 100000 nM

**Q.** What about the Cmax [8] of the same compound?
**A.** 1400 ng/mL

**Q.** What about the half-life [9] of the same compound?
**A.** > 1 h

**Q.** And the half-life [24]?
**A.** > 1 h

**Q.** And the EC50 [10]?
**A.** 2.6 nM

**Q.** What about the EC50 [11] of the same compound?
**A.** 0.75 nM

**Q.** And the EC50 [12]?
**A.** 36 nM

**Q.** And the half-life [15]?
**A.** 5.46 h

**Q.** And the half-life [16]?
**A.** > 1 h

**Q.** What about the bioavailability [17] of the same compound?
**A.** 32.5%

**Q.** And the clearance [19]?
**A.** 1.39 mL/min/kg

**Q.** What about the Vd [20] of the same compound?
**A.** 0.734 L/kg

**Q.** What about the EC50 [21] of the same compound?
**A.** 1.8 nM

**Q.** With N#Cc1cc(OC(F)(F)F)cc(-c2nc(-c3ccc4[nH]c5c(c4c3)CCC5CC(=O)O)no2)c1 (racemic) as the compound, how does the EC50 [11] read?
**A.** 1.1 nM

**Q.** Which EC50 [11] does the source give for N#Cc1cc(-c2nc(-c3ccc4[nH]c5c(c4c3)CCC5CC(=O)O)no2)ccc1OC(F)(F)F (racemic) here?
**A.** 3.2 nM

**Q.** With COc1ccc(-c2nc(-c3ccc4c(c3)cc3n4CCC3CC(=O)O)no2)cc1C#N (racemic) as the compound, how does the EC50 [11] read?
**A.** 2.9 nM
